Reference: ChEMBL document CHEMBL1145439, “Fluorine-18-labeled benzamide analogues for imaging the sigma2 receptor status of solid tumors with positron emission tomography” (J Med Chem, 2007)

How the values were obtained:
[1] = Displacement of [3H]DTG from sigma 2 receptor in rat liver membrane after 120 mins; format: cell membranes
Method in brief: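 Rat liver membranes (~300 µg protein) incubated with ~5 nM [3H]DTG plus 1 µM (+)-pentazocine to mask σ1 sites, 120 min at room temperature; 10 µM haloperidol defines nonspecific binding; filtration and scintillation counting. One-site nonlinear regression IC50, converted to Ki by Cheng-Prusoff; mean ± SEM.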

[2] = Selectivity for rat liver sigma 2 receptor over guinea pig brain sigma 1 receptor
[3] = test system: Heart; test: Biodistribution in heart of mouse EMT6 tumor bearing BALB/c mouse at 10 to 20 uCi after 30 mins; format: ADME, organism-based; conditions: in vivo, 0.5 h
Method in brief: (§1)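 EMT-6 cells (5×10^5 in 100 µL PBS) implanted s.c. in scapular region of female Balb/c mice (~2 months, 17-22 g); studied 7-10 days later at ~0.2 cm3 tumor. 18F tracer 10-20 µCi in 100-150 µL saline via tail vein; ≥4 mice per time point; tissue removed at sacrifice, weighed, gamma-counted; %ID/g calculated.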

[4] = test system: Brain; test: Biodistribution in brain of EMT6 tumor bearing BALB/c mouse at 10 to 20 uCi after 5 mins; format: ADME, organism-based; conditions: in vivo; method in brief: as §1
[5] = test system: Adipose tissue; test: Biodistribution in fat of mouse EMT6 tumor bearing BALB/c mouse at 10 to 20 uCi after 5 mins; format: ADME, organism-based; conditions: in vivo; method in brief: as §1
[6] = test system: Adipose tissue; test: Biodistribution in fat of mouse EMT6 tumor bearing BALB/c mouse at 10 to 20 uCi after 30 mins; format: ADME, organism-based; conditions: in vivo, 0.5 h; method in brief: as §1
[7] = test system: Adipose tissue; test: Biodistribution in fat of mouse EMT6 tumor bearing BALB/c mouse at 10 to 20 uCi after 120 mins; format: ADME, organism-based; conditions: in vivo, 2 h; method in brief: as §1
[8] = test system: Liver; test: Biodistribution in liver of mouse EMT6 tumor bearing BALB/c mouse at 10 to 20 uCi after 120 mins; format: ADME, organism-based; conditions: in vivo, 2 h; method in brief: as §1
[9] = test system: Liver; test: Biodistribution in liver of mouse EMT6 tumor bearing BALB/c mouse at 10 to 20 uCi after 5 mins; format: ADME, organism-based; conditions: in vivo; method in brief: as §1
[10] = test system: Lung; test: Biodistribution in lung of mouse EMT6 tumor bearing BALB/c mouse at 10 to 20 uCi after 60 mins; format: ADME, organism-based; conditions: in vivo, 1 h; method in brief: as §1
[11] = test system: Brain; test: Biodistribution in brain of mouse EMT6 tumor bearing BALB/c mouse at 10 to 20 uCi after 120 mins; format: ADME, organism-based; conditions: in vivo, 2 h; method in brief: as §1
[12] = test system: EMT6; test: Biodistribution in tumor of mouse EMT6 tumor bearing BALB/c mouse at 10 to 20 uCi after 120 mins; format: ADME, organism-based; conditions: emt6, 2 h; method in brief: as §1
[13] = test system: Muscle tissue; test: Biodistribution in muscle of mouse EMT6 tumor bearing BALB/c mouse at 10 to 20 uCi after 120 mins; format: ADME, organism-based; conditions: in vivo, 2 h; method in brief: as §1
[14] = Decrease in tumor to muscle ratio of the drug in mouse EMT6 tumor bearing BALB/c mouse after 1 hr in presence of YUN-143; format: ADME; parameters: scale not given: the % may be the effect or the level left
Method in brief: (§2)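 Blocking: 18F tracer coinjected i.v. with 1 mg/kg cold YUN-143 (σ1/σ2 ligand) into EMT-6 tumor-bearing female Balb/c mice; sacrificed at 60 min; tumor/muscle and tumor/fat ratios from %ID/g of gamma-counted tissues.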

[15] = test system: Liver; test: Biodistribution in liver of mouse EMT6 tumor bearing BALB/c mouse at 10 to 20 uCi after 60 mins; format: ADME, organism-based; conditions: in vivo, 1 h; method in brief: as §1
[16] = test system: Heart; test: Biodistribution in heart of mouse EMT6 tumor bearing BALB/c mouse at 10 to 20 uCi after 60 mins; format: ADME, organism-based; conditions: in vivo, 1 h; method in brief: as §1
[17] = test system: Bone; test: Biodistribution in bone of mouse EMT6 tumor bearing BALB/c mouse at 10 to 20 uCi after 5 mins; format: ADME, organism-based, Bone element; conditions: in vivo; method in brief: as §1
[18] = test system: EMT6; test: Biodistribution in tumor of EMT6 tumor bearing BALB/c mouse 10 to 20 uCi after 30 mins; format: ADME, organism-based; conditions: emt6, 0.5 h; method in brief: as §1
[19] = test system: Bone; test: Biodistribution in bone of mouse EMT6 tumor bearing BALB/c mouse at 10 to 20 uCi after 120 mins; format: ADME, organism-based, Bone element; conditions: in vivo, 2 h; method in brief: as §1
[20] = test system: EMT6; test: Biodistribution in tumor of mouse EMT6 tumor bearing BALB/c mouse at 10 to 20 uCi after 5 mins; format: ADME, organism-based; conditions: emt6, 5 min; method in brief: as §1
[21] = test system: Blood; test: Biodistribution in blood of mouse EMT6 tumor bearing BALB/c mouse at 10 to 20 uCi after 5 mins; format: ADME, organism-based; conditions: in vivo; method in brief: as §1
[22] = test system: Kidney; test: Biodistribution in kidney of mouse EMT6 tumor bearing BALB/c mouse at 10 to 20 uCi after 120 mins; format: ADME, organism-based; conditions: in vivo, 2 h; method in brief: as §1
[23] = test system: Kidney; test: Biodistribution in kidney of mouse EMT6 tumor bearing BALB/c mouse at 10 to 20 uCi after 30 mins; format: ADME, organism-based; conditions: in vivo, 0.5 h; method in brief: as §1
[24] = test system: Heart; test: Biodistribution in heart of mouse EMT6 tumor bearing BALB/c mouse at 10 to 20 uCi after 5 mins; format: ADME, organism-based; conditions: in vivo; method in brief: as §1
[25] = test system: Bone; test: Biodistribution in bone of mouse EMT6 tumor bearing BALB/c mouse at 10 to 20 uCi after 60 mins; format: ADME, organism-based, Bone element; conditions: in vivo, 1 h; method in brief: as §1
[26] = test system: Lung; test: Biodistribution in lung of mouse EMT6 tumor bearing BALB/c mouse at 10 to 20 uCi after 30 mins; format: ADME, organism-based; conditions: in vivo, 0.5 h; method in brief: as §1
[27] = test system: Kidney; test: Biodistribution in kidney of mouse EMT6 tumor bearing BALB/c mouse at 10 to 20 uCi after 5 mins; format: ADME, organism-based; conditions: in vivo; method in brief: as §1
[28] = test system: Brain; test: Biodistribution in brain of EMT6 tumor bearing BALB/c mouse at 10 to 20 uCi after 60 mins; format: ADME, organism-based; conditions: in vivo, 1 h; method in brief: as §1
[29] = test system: Lung; test: Biodistribution in lung of mouse EMT6 tumor bearing BALB/c mouse at 10 to 20 uCi after 5 mins; format: ADME, organism-based; conditions: in vivo; method in brief: as §1
[30] = Decrease in tumor to fat ratio of the drug in mouse EMT6 tumor bearing BALB/c mouse after 1 hr in presence of YUN-143; format: ADME; parameters: scale not given: the % may be the effect or the level left; method in brief: as §2
[31] = test system: Brain; test: Biodistribution in brain of EMT6 tumor bearing BALB/c mouse at 10 to 20 uCi after 30 mins; format: ADME, organism-based; conditions: in vivo, 0.5 h; method in brief: as §1
[32] = test system: Heart; test: Biodistribution in heart of EMT6 tumor bearing BALB/c mouse at 10 to 20 uCi after 120 mins; format: ADME, organism-based; conditions: in vivo, 2 h; method in brief: as §1
[33] = test system: Lung; test: Biodistribution in lung of mouse EMT6 tumor bearing BALB/c mouse at 10 to 20 uCi after 120 mins; format: ADME, organism-based; conditions: in vivo, 2 h; method in brief: as §1
[34] = test system: Blood; test: Biodistribution in blood of mouse EMT6 tumor bearing BALB/c mouse at 10 to 20 uCi after 120 mins; format: ADME, organism-based; conditions: in vivo, 2 h; method in brief: as §1
[35] = test system: Bone; test: Biodistribution in bone of mouse EMT6 tumor bearing BALB/c mouse at 10 to 20 uCi after 30 mins; format: ADME, organism-based, Bone element; conditions: in vivo, 0.5 h; method in brief: as §1
[36] = test system: Muscle tissue; test: Biodistribution in muscle of mouse EMT6 tumor bearing BALB/c mouse at 10 to 20 uCi after 30 mins; format: ADME, organism-based; conditions: in vivo, 0.5 h; method in brief: as §1
[37] = test system: Kidney; test: Biodistribution in kidney of mouse EMT6 tumor bearing BALB/c mouse at 10 to 20 uCi after 60 mins; format: ADME, organism-based; conditions: in vivo, 1 h; method in brief: as §1
[38] = test system: EMT6; test: Biodistribution in tumor of mouse EMT6 tumor bearing BALB/c mouse at 10 to 20 uCi after 60 mins; format: ADME, organism-based; conditions: emt6, 1 h; method in brief: as §1
[39] = test system: Muscle tissue; test: Biodistribution in muscle of EMT6 tumor bearing BALB/c mouse at 10 to 20 uCi after 5 mins; format: ADME, organism-based; conditions: in vivo; method in brief: as §1
[40] = test system: Liver; test: Biodistribution in liver of mouse EMT6 tumor bearing BALB/c mouse at 10 to 20 uCi after 30 mins; format: ADME, organism-based; conditions: in vivo, 0.5 h; method in brief: as §1
[41] = Tumor to fat ratio of the drug in mouse EMT6 tumor bearing BALB/c mouse at 10 to 20 uCi after 2 hrs; format: ADME
Method in brief: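 Tumor-bearing female Balb/c mice (EMT-6 s.c. allograft, ~0.2 cm3) given 10-20 µCi 18F tracer in saline i.v. via tail vein; ≥4 per group; killed 120 min later. Tissues weighed and gamma-counted; ratio = tumor %ID/g divided by that organ's %ID/g.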

[42] = test system: Adipose tissue; test: Biodistribution in fat of mouse EMT6 tumor bearing BALB/c mouse at 10 to 20 uCi after 60 mins; format: ADME, organism-based; conditions: in vivo, 1 h; method in brief: as §1
[43] = test system: Muscle tissue; test: Biodistribution in muscle of mouse EMT6 tumor bearing BALB/c mouse at 10 to 20 uCi after 60 mins; format: ADME, organism-based; conditions: in vivo, 1 h; method in brief: as §1
[44] = test system: Blood; test: Biodistribution in blood of mouse EMT6 tumor bearing BALB/c mouse at 10 to 20 uCi after 30 mins; format: ADME, organism-based; conditions: in vivo, 0.5 h; method in brief: as §1
[45] = test system: Blood; test: Biodistribution in blood of mouse EMT6 tumor bearing BALB/c mouse at 10 to 20 uCi after 60 mins; format: ADME, organism-based; conditions: in vivo, 1 h; method in brief: as §1

## COc1cc2c(cc1OC)CN(CCNC(=O)c1cc(C)ccc1OCCF)CC2
[1]
  Ki: 102 nM
[2]
  Ratio Ki: 222

## COc1cc2c(cc1OC)CN(CCCCNC(=O)c1cc(C)ccc1OCC[18F])CC2
[3]
  Drug uptake: 1.15 % ID/g
[4]
  Drug uptake: 0.76 % ID/g
[5]
  Drug uptake: 1.95 % ID/g
[6]
  Drug uptake: 0.59 % ID/g
[7]
  Drug uptake: 0.08 % ID/g
[8]
  Drug uptake: 2.05 % ID/g
[9]
  Drug uptake: 23.33 % ID/g
[10]
  Drug uptake: 0.88 % ID/g
[11]
  Drug uptake: 0.12 % ID/g
[12]
  Drug uptake: 0.64 % ID/g
[13]
  Drug uptake: 0.24 % ID/g
[14]
  Activity: 50%
[15]
  Drug uptake: 4.14 % ID/g
[16]
  Drug uptake: 0.55 % ID/g
[17]
  Drug uptake: 2.49 % ID/g
[18]
  Drug uptake: 2.54 % ID/g
[19]
  Drug uptake: 0.45 % ID/g
[20]
  Drug uptake: 3.67 % ID/g
[21]
  Drug uptake: 2.49 % ID/g
[22]
  Drug uptake: 0.87 % ID/g
[23]
  Drug uptake: 6.86 % ID/g
[24]
  Drug uptake: 3.73 % ID/g
[25]
  Drug uptake: 0.55 % ID/g
[26]
  Drug uptake: 2.36 % ID/g
[27]
  Drug uptake: 29.18 % ID/g
[28]
  Drug uptake: 0.18 % ID/g
[29]
  Drug uptake: 10.26 % ID/g
[30]
  Activity: 50%
[31]
  Drug uptake: 0.27 % ID/g
[32]
  Drug uptake: 0.27 % ID/g
[33]
  Drug uptake: 0.43 % ID/g
[34]
  Drug uptake: 0.35 % ID/g
[35]
  Drug uptake: 0.96 % ID/g
[36]
  Drug uptake: 0.7 % ID/g
[37]
  Drug uptake: 2.51 % ID/g
[38]
  Drug uptake: 1.14 % ID/g
[39]
  Drug uptake: 1.86 % ID/g
[40]
  Drug uptake: 10.51 % ID/g
[41]
  Ratio: 8
[42]
  Drug uptake: 0.22 % ID/g
[43]
  Drug uptake: 0.34 % ID/g
[44]
  Drug uptake: 1.16 % ID/g
[45]
  Drug uptake: 0.56 % ID/g

## COc1cc2c(cc1OC)CN(CCCCNC(=O)c1cc(I)cc(OC)c1OCCF)CC2
[1]
  Ki: 0.26 nM
[2]
  Ratio Ki: 8190
